Most compounds without a hit are left out; they make up all but 1.9% or so of the library.
STEP block – STEP (human) phosphatase inhibition; P54829; recombinant STEP, OMFP fluorogenic substrate, fluorescence; inhibition, % at 20 µM; actives 0.25% (n = 360,000);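 active = inhibition at 20 µM, scaled per plate between control wells, above about 37%, limit read from the data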
Target sequence (P54829 whole entry, looked up): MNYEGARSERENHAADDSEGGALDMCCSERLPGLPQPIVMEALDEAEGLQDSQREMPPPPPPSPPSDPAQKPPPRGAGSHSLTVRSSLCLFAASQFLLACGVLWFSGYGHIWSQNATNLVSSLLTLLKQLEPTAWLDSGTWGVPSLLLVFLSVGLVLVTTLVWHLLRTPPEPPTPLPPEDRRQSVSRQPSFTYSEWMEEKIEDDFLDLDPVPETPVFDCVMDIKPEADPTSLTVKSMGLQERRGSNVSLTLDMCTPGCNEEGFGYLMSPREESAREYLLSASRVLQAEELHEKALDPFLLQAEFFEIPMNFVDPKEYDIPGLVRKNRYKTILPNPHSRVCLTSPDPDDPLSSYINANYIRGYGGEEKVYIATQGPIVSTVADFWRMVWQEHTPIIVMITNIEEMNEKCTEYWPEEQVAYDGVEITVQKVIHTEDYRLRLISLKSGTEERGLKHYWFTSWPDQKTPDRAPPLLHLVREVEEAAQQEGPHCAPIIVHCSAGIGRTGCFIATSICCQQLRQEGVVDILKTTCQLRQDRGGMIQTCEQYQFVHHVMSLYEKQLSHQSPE
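Measure: Control-normalized % inhibition with plate pattern correction | Test system: STEP phosphatase, cell-free reaction | Medium: pH 6.0 Bis-Tris with DTT and Tween 20 | Technique: Fluorescence, 480/540 nm | Times: Reaction 20 min, ambient temperature | Doses: Single compound dose of 20 µM, 1% DMSO final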
SUMO1-SIM PPI – SUMO1-SIM interaction modulation. SUMO1 binding to a labelled peptide, TR-FRET, 1 h. inhibition, % at 20 µM. actives 0.33% (n = 360,000); in the data active = inhibition above about 37%
LMPTP inh – LMPTP (human) inhibition; P24666; recombinant LMPTP-A, OMFP fluorogenic substrate, fluorescence intensity; AID 651560; actives 0.22% (n = 360,000); inhibition, % at 20 µM;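 active = compounds that cut the enzyme signal by at least half of the control window in the single-dose screen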
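Assay system: LMPTP-A phosphatase enzyme | Input: 0.625 nM enzyme | Also added: Fluorogenic phosphatase substrate OMFP at 400 µM final | Compound dosing: One test concentration per compound, 20 µM, with 3% DMSO overall | Schedule: 50 min enzyme reaction at room temperature, protected from light | Signal: Fluorescence intensity | Benchmarks: no-enzyme and uninhibited controls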
DNMT1 block – blocks human DNA methyltransferase DNMT1. actives 0.83% (n = 360,000). DNMT1 molecular beacon, Hinp1I cleavage, fluorescence. inhibition (reported as % activation of signal), % at 10 µM. P26358; in the data active = inhibition above about 50%
Scp1 inh – blocks human Scp-1 phosphatase activity; AID 493091; actives 0.88% (n = 340,000); Q9GZU7; inhibition, % at 20 µM; Recombinant Scp1, phosphopeptide, malachite green phosphate absorbance;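 active = inhibition above about 50% at 20 µM, limit read from the data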
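Test system – truncated SCP-1 phosphatase (76-261aa) · Reagent – Phosphorylated 17-residue peptide substrate · Incubation – 45 min room-temperature reaction, 5 min colour, 30 min stabiliser · Detection – colorimetric phosphate reagent with accelerator and stabiliser, absorbance at 630 nm · Measure – % inhibition at 20 µM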
SUMO HTRF inh – inhibitors of human SUMOylation (UBC9); inhibition, % at 35 µM; HTRF SUMOylation assay, SAE1/SAE2 + UBC9, in vitro; actives 0.36% (n = 290,000); P63279; AID 2006; in the data active = inhibition above about 50%, passing the limit was not always enough
Scp-1 conf – Scp-1 (human) inhibition, single-dose confirmed; shares compounds with Scp1 inh; recombinant SCP-1 catalytic domain, phosphate release, malachite green absorbance; inhibition, % at 20 µM; actives 61% (n = 2,500); AID 540281
Scp-1 MG ctr – interferes with malachite green readout, flagging false Scp-1 hits | apparent inhibition (interference), % at 20 µM | Colorimetric interference counterscreen, malachite green absorbance 630 nm | shares compounds with Scp1 inh | 2,500 tested, under 10 active;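 note: compounds added after enzyme reaction finished so only phosphate colour detection is probed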
Scp1 DSF – validation of human Scp-1 inhibitors by thermal shift binding; shares compounds with Scp1 inh; Recombinant SCP1, Sypro Orange thermal shift Tm; thermal shift relative to vanadate control, % at 40 µM; actives 25% (n = 1,500);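 active = substances whose mean melting-temperature shift, as a percentage of the reference inhibitor's shift, reaches about 5.3%, limit read from the data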
Numbers stand for hits; n = inactive; x = no result given.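 Rule for the calls, unless noted: active = inhibition of at least 30% at 20 µM; inactive = the rest.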

SMILES	STEP block	SUMO1-SIM PPI	LMPTP inh	DNMT1 block	Scp1 inh	SUMO HTRF inh	Scp-1 conf	Scp-1 MG ctr	Scp1 DSF
O=C(c1cc2ncc(Br)cn2n1)N1CCOCC1	n	n	n	n	n	n	x	x	x
COc1ccc(S(=O)(=O)NCCN2CCNC2=O)cc1OC	n	n	n	n	n	n	n	n	x
O=C(O)c1c2c(nc3ccccc13)/C(=C/c1ccc(OC(F)F)cc1)CCC2	n	n	n	n	n	n	x	x	x
CN(C)S(=O)(=O)c1ccc(C(=O)NCC[N+]2(C)CCCCCC2)o1	n	n	n	n	68	n	n	n	x
CCN(CC(=O)NCc1cccs1)C(=O)C(c1ccccc1)c1ccccc1	n	n	n	n	n	n	x	x	x
C[C@H]1CN([C@@H](C)CO)C(=O)c2cccc(NC(=O)c3ccncc3)c2O[C@H]1CN(C)C(=O)Nc1ccccc1	n	n	n	n	95	x	72	n	n
C[C@@H](NC(=O)[C@@H]1CCCN1C(=O)[C@@H]1CCCN1C(=O)OC(C)(C)C)c1ccccc1	x	n	n	x	x	x	x	x	x
COc1ccc(S(=O)(=O)N2CC(=O)Nc3ccccc32)cc1	n	n	n	n	n	n	x	x	x
Cc1ccc(S(=O)(=O)N2[C@@H](c3ccc(C(C)(C)C)cc3)C(C(=O)O)=CC[C@H]2c2cccc(Cl)c2)cc1	n	n	n	n	n	x	x	x	x
CC(=O)N/N=C\c1ccccc1OC/C=C/c1ccccc1	n	n	n	n	n	n	x	x	x
COC(=O)c1ccn(CC(=O)NC2CCCCC2)n1	n	n	n	n	66	n	48	n	n
COc1ccccc1NC(=O)Cn1c(O)c(N=NC(=O)c2ccccc2O)c2ccccc21	55	n	60	n	94	x	90	n	n
Cc1cc(NC(=O)c2ccccc2F)nc2c1c(=O)oc1ccccc12	n	n	n	n	n	n	x	x	x
O=C(O)c1c[nH]c2c([N+](=O)[O-])cccc2c1=O	n	n	n	n	83	x	53	n	n
O=C1CCN(Cc2ccccc2)S(=O)(=O)c2ccccc21	n	n	n	n	68	n	63	n	n
Cc1ccc(C)c(NC(=O)CSc2sc3c(O)cc(=O)[nH]c3c2C#N)c1	n	n	n	n	60	n	67	n	11
CC(NC(=O)COC(=O)c1cccc(S(=O)(=O)N2CCCC2)c1)c1ccccc1 (stereo not drawn)	n	n	n	n	53	x	n	n	x
Cc1cc(C(=O)COC(=O)C(C)NC(N)=O)c(C)n1Cc1ccco1 (stereo not drawn)	n	n	n	n	n	n	x	x	x
CCOc1cc(S(=O)(=O)Nc2cc(C)cc(C)c2)ccc1Cl	n	n	n	n	66	n	n	n	x
CC(NC(=O)CCNS(=O)(=O)c1ccccc1)c1ccccc1 (stereo not drawn)	n	n	n	n	50.6	n	n	n	x
CC(C)C[C@H]1CN(CCCC[C@H]2CNC(=O)C(=O)N2CCc2ccccc2)C(=O)C(=O)N1Cc1ccccc1	x	n	n	x	x	x	x	x	x
CCCCn1nnnc1C(c1cc2ccccc2o1)N1CCN(CC(=O)NC(C)C)CC1 (stereo not drawn)	x	n	n	x	x	x	x	x	x
CC(=O)c1ccc(NC(=O)CCS(=O)(=O)c2ccc3c(c2)n(C)c(=O)c(=O)n3C)cc1	n	n	n	n	71	n	31	n	n
O=C(Nc1ccc2oc(-c3ccncc3)nc2c1)c1ccc2c(c1)OCCO2	n	n	n	n	100.0	n	n	n	x

Source: PubChem (Sanford-Burnham Center for Chemical Genomics)
